According to ChEMBL document CHEMBL3758132, “Dissecting structure-activity-relationships of crebinostat: Brain penetrant HDAC inhibitors for neuroepigenetic regulation” (Bioorg Med Chem Lett, 2016):
Blank lines part the entries; values can stand above or below the compound they belong to. The source made the active and inactive calls. The calls are words filed in the database; no cut-off is given here.

Experiments:
Mus musculus [1] = species on record: Mus musculus; assay: Inhibition of HDAC in mouse forebrain primary neurons assessed as acetylation of histone H3K9 at 1 to 10 uM after 24 hrs by immunofluorescence assay
Summary of the method: (§1)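 Mouse forebrain primary neuronal cultures (DIV13–14) treated 24 h at 1 and 10 μM, n=3. Cells fixed and immunostained for H3K9ac or H4K12ac; nuclear fluorescence intensity quantified by imaging. […] Mean ± SEM; unpaired t-test.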

Histone deacetylase 1 = Histone deacetylase 1 (Homo sapiens, UniProt Q13547); assay: Inhibition of human recombinant HDAC1 using acetyllysine tripeptide coupled with 7-amino-4-methylcoumarin as substrate by fluorescence assay
Histone deacetylase 2 = Histone deacetylase 2 (Homo sapiens, UniProt Q92769); assay: Inhibition of human recombinant HDAC2 using acetyllysine tripeptide coupled with 7-amino-4-methylcoumarin as substrate by fluorescence assay
Histone deacetylase 3 = Histone deacetylase 3 (Homo sapiens, UniProt O15379); assay: Inhibition of human recombinant HDAC3 using acetyllysine tripeptide coupled with 7-amino-4-methylcoumarin as substrate by fluorescence assay
Mus musculus [2] = species on record: Mus musculus; assay: Inhibition of HDAC in mouse forebrain primary neurons assessed as acetylation of histone H4K12 at 1 to 10 uM after 24 hrs by immunofluorescence assay; summary of the method: as §1
[3] = Cmax in C57BL/6 mouse brain at 25 mg/kg, ip after 1 hr by LC/MS/MS analysis; assay type: ADME, organism-based; design: dose 25 mg/kg, route intraperitoneal
Summary of the method: (§2)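 Mice dosed intraperitoneally at 25 mg/kg. Brains and peripheral blood were collected at each point of a 6-point time course, three mice per time point. Compound concentration was measured in processed brain and blood samples. PK parameters were derived from the concentration-time profiles.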

[4] = Inhibition of HDAC in mouse forebrain primary neurons assessed as acetylation of histone H3K9 after 24 hrs by immunofluorescence assay
[5] = Cmax in C57BL/6 mouse brain at 25 mg/kg, ip after 0.5 hrs by LC/MS/MS analysis; assay type: ADME, organism-based; design: dose 25 mg/kg, route intraperitoneal; summary of the method: as §2
[6] = Cmax in C57BL/6 mouse brain at 25 mg/kg, ip after 2 hrs by LC/MS/MS analysis; assay type: ADME, organism-based; design: dose 25 mg/kg, route intraperitoneal; summary of the method: as §2
[7] = Cmax in C57BL/6 mouse brain at 25 mg/kg, ip after 6 hrs by LC/MS/MS analysis; assay type: ADME, organism-based; design: dose 25 mg/kg, route intraperitoneal; summary of the method: as §2
[8] = Cmax in C57BL/6 mouse brain at 25 mg/kg, ip after 24 hrs by LC/MS/MS analysis; assay type: ADME, organism-based; design: dose 25 mg/kg, route intraperitoneal; summary of the method: as §2
[9] = Cmax in C57BL/6 mouse plasma at 25 mg/kg, ip after 1 hr by LC/MS/MS analysis; assay type: ADME, organism-based; design: dose 25 mg/kg, route intraperitoneal; summary of the method: as §2
[10] = Cmax in C57BL/6 mouse plasma at 25 mg/kg, ip after 0.5 hrs by LC/MS/MS analysis; assay type: ADME, organism-based; design: dose 25 mg/kg, route intraperitoneal; summary of the method: as §2
[11] = Cmax in C57BL/6 mouse plasma at 25 mg/kg, ip after 2 hrs by LC/MS/MS analysis; assay type: ADME, organism-based; design: dose 25 mg/kg, route intraperitoneal; summary of the method: as §2
[12] = Cmax in C57BL/6 mouse plasma at 25 mg/kg, ip after 6 hrs by LC/MS/MS analysis; assay type: ADME, organism-based; design: dose 25 mg/kg, route intraperitoneal; summary of the method: as §2
[13] = Cmax in C57BL/6 mouse plasma at 25 mg/kg, ip after 12 hrs by LC/MS/MS analysis; assay type: ADME, organism-based; design: dose 25 mg/kg, route intraperitoneal; summary of the method: as §2
[14] = Cmax in C57BL/6 mouse plasma at 25 mg/kg, ip after 24 hrs by LC/MS/MS analysis; assay type: ADME, organism-based; design: dose 25 mg/kg, route intraperitoneal; summary of the method: as §2
[15] = Tmax in C57BL/6 mouse plasma at 25 mg/kg, ip after 0.5 to 24 hrs by LC/MS/MS analysis; assay type: ADME, organism-based; summary of the method: as §2
[16] = AUClast in C57BL/6 mouse plasma at 25 mg/kg, ip after 0.5 to 24 hrs by LC/MS/MS analysis; assay type: ADME, organism-based; summary of the method: as §2
[17] = AUCinfinity in C57BL/6 mouse plasma at 25 mg/kg, ip after 0.5 to 24 hrs by LC/MS/MS analysis; assay type: ADME, organism-based; design: dose 25 mg/kg, route intraperitoneal, time infinity; summary of the method: as §2
Mus musculus [18] = assay: Half life in C57BL/6 mouse plasma at 25 mg/kg, ip after 0.5 to 24 hrs by LC/MS/MS analysis; assay type: ADME, organism-based; conditions: in vivo; summary of the method: as §2
[19] = Apparent clearance in C57BL/6 mouse plasma at 25 mg/kg, ip after 0.5 to 24 hrs by LC/MS/MS analysis; assay type: ADME, organism-based; summary of the method: as §2
[20] = Mean Residence time up to the last quantifiable time-point in C57BL/6 mouse plasma at 25 mg/kg, ip after 0.5 to 24 hrs by LC/MS/MS analysis; assay type: ADME, organism-based; summary of the method: as §2
[21] = Tmax in C57BL/6 mouse brain at 25 mg/kg, ip after 0.5 to 24 hrs by LC/MS/MS analysis; assay type: ADME, organism-based; summary of the method: as §2
[22] = AUClast in C57BL/6 mouse brain at 25 mg/kg, ip after 0.5 to 24 hrs by LC/MS/MS analysis; assay type: ADME, organism-based; summary of the method: as §2
[23] = Ratio of drug level in brain to plasma in C57BL/6 mouse at 25 mg/kg, ip after 0.5 to 2 hrs by LC/MS/MS analysis; assay type: ADME, organism-based; conditions: brain and plasma, read-out: BPR
Summary of the method: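 Intraperitoneal dose of 25 mg/kg in mice, three animals per time point. Compound levels in processed brain and in peripheral blood were measured at matched times. Individual brain-to-plasma concentration ratios were calculated for the 0.5 to 2 h time points.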

[24] = target: T1, Protein deacetylase HDAC6 (Homo sapiens, UniProt Q9UBN7); assay: Inhibition of human recombinant HDAC6 using acetyllysine tripeptide coupled with 7-amino-4-methylcoumarin as substrate by fluorescence assay
T1 sequence (Q9UBN7 whole entry): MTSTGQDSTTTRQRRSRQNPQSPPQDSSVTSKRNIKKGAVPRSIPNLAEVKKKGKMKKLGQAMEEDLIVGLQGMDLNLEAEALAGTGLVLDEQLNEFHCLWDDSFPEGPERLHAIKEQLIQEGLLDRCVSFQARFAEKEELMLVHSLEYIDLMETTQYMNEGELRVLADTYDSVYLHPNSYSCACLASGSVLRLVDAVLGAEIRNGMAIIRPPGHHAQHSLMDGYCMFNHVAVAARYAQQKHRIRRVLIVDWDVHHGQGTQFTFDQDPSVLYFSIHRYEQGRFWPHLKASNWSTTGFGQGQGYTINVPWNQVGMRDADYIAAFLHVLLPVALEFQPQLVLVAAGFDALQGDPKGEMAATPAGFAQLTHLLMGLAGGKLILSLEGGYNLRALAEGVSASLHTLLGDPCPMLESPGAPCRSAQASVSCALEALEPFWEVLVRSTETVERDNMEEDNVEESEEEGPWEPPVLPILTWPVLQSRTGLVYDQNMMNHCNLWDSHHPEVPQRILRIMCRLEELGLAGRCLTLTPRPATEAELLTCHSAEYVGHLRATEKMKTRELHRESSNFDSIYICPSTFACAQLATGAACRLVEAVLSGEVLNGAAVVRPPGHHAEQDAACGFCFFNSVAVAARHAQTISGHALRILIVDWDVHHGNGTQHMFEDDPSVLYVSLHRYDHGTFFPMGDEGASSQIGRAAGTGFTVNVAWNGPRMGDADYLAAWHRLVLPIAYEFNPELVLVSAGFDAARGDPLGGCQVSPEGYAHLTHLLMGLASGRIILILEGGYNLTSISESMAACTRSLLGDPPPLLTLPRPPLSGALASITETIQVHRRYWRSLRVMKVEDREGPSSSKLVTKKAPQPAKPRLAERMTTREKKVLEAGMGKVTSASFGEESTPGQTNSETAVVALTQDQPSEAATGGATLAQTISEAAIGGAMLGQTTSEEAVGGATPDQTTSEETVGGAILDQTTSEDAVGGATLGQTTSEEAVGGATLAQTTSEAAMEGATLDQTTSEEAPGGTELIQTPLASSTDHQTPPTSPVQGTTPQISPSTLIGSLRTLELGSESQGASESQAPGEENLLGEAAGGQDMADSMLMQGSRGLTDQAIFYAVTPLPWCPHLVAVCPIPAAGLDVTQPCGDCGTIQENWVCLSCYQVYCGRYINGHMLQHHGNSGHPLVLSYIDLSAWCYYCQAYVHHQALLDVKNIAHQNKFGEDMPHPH

[25] = target: Histone deacetylase 5 (Homo sapiens) (UniProt Q9UQL6); assay: Inhibition of human recombinant HDAC5 using acetyllysine tripeptide coupled with 7-amino-4-methylcoumarin as substrate by fluorescence assay
Sequence of Histone deacetylase 5 (Homo sapiens) (Q9UQL6 whole entry): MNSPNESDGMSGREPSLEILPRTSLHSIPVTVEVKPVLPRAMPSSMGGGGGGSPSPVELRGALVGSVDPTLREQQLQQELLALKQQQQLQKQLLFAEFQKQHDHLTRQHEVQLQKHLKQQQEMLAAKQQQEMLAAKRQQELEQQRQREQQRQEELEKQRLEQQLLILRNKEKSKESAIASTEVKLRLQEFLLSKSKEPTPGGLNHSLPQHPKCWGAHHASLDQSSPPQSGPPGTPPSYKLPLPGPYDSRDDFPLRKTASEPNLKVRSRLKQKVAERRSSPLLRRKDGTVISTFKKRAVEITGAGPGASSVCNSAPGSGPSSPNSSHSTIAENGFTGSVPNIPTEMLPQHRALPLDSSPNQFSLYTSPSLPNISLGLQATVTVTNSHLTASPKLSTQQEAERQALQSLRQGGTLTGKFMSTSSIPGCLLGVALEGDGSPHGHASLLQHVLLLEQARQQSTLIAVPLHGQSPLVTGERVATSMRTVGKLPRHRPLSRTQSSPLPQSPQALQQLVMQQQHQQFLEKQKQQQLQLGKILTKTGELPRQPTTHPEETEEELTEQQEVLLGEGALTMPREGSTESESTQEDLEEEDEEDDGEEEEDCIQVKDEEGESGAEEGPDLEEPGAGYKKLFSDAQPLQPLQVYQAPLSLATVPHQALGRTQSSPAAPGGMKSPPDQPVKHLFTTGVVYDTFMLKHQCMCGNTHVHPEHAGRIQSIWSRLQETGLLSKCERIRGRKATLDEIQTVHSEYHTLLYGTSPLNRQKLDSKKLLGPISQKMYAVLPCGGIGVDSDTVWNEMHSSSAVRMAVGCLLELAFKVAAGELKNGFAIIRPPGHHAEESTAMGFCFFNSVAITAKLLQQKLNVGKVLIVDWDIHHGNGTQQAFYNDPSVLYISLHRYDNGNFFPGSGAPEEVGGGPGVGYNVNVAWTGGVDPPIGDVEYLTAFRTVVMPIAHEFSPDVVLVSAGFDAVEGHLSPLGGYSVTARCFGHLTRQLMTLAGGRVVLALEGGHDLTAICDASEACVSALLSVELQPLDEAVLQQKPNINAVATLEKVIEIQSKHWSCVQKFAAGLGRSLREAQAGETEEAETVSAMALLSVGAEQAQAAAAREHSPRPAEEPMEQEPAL

Sequence of Histone deacetylase 1 (Q13547 whole entry): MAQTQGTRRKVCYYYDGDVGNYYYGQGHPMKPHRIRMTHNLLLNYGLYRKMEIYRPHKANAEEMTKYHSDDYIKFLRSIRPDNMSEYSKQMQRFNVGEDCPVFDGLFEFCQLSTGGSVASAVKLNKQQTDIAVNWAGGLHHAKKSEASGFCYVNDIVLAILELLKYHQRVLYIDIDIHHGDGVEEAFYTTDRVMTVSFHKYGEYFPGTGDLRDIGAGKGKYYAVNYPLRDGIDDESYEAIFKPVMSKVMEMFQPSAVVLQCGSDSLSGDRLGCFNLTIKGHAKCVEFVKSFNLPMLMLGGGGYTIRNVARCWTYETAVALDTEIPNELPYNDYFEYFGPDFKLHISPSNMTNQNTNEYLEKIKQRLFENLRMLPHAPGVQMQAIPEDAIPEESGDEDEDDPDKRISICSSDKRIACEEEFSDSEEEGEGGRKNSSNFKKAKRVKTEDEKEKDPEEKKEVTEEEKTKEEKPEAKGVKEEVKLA
Sequence of Histone deacetylase 3 (O15379 whole entry): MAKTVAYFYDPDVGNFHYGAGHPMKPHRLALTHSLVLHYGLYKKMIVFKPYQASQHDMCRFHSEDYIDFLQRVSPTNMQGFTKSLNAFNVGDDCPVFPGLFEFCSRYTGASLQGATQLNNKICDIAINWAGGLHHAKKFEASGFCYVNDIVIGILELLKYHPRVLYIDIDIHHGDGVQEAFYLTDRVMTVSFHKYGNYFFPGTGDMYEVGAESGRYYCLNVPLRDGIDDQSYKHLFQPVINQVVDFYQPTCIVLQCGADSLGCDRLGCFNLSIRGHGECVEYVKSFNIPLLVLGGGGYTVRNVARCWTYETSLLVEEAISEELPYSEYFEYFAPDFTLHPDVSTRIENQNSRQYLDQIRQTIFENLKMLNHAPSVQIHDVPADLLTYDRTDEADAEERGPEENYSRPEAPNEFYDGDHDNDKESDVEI
Sequence of Histone deacetylase 2 (Q92769 whole entry): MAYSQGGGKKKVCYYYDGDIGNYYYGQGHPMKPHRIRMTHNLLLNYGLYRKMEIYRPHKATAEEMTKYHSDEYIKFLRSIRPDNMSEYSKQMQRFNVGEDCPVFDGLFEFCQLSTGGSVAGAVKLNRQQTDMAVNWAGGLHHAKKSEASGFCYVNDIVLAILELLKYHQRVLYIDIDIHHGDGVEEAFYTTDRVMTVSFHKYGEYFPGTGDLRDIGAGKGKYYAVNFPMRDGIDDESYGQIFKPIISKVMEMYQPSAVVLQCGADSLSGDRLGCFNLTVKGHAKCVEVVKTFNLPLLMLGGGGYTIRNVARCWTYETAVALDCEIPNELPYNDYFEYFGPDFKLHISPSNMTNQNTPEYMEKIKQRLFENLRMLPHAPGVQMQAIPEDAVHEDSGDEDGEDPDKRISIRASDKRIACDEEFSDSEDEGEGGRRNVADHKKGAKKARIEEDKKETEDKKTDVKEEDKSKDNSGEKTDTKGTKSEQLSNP

SMILES: COc1cc(O)cc(OC)c1/C=N/NC(=O)CCCCCC(=O)NO
IC50 (Histone deacetylase 1): 31.4 nM
IC50 (Histone deacetylase 2): 108 nM
IC50 (Histone deacetylase 3): 25.6 nM

SMILES: O=C(CCCCCC(=O)N/N=C/c1ccc(-c2cccnc2)cc1)NO
Cmax [3]: 79.1 nM
IC50 (Histone deacetylase 1): 1.1 nM
IC50 (Histone deacetylase 2): 10.8 nM
IC50 (Histone deacetylase 3): 0.8 nM
EC50 [4]: 140 nM
Cmax [5]: 75.7 nM
Cmax [6]: 45.2 nM
Cmax [7]: 13.5 nM
Cmax [8]: 9.73 nM
Cmax [9]: 1900 nM
Cmax [10]: 1670 nM
Cmax [11]: 1220 nM
Cmax [12]: 14.9 nM
Cmax [13]: 6.45 nM
Cmax [14]: 3.72 nM
Tmax [15]: 1 h
AUC(0-t) [16]: 5.41 µM·h
AUC(0-inf) [17]: 5.42 µM·h
t1/2 (Mus musculus [18]): 1.28 h
CL/F [19]: 217 mL/min/kg
MRT [20]: 1.6 h
Tmax [21]: 1 h
AUC(0-t) [22]: 0.12 µM·h
Kp [23]: 0.03
IC50 [24]: 0.5 nM
inhibition [25]: inactive

SMILES: COc1ccc(Br)c(/C=N/NC(=O)CCCCCC(=O)NO)c1
IC50 (Histone deacetylase 1): 0.6 nM
IC50 (Histone deacetylase 2): 5 nM
IC50 (Histone deacetylase 3): 1.2 nM

SMILES: O=C(CCCCCC(=O)N/N=C/c1ccc(-c2ccncc2)cc1)NO
IC50 (Histone deacetylase 1): 3.1 nM
IC50 (Histone deacetylase 2): 14.2 nM
IC50 (Histone deacetylase 3): 1.8 nM

SMILES: O=C(CCCCCC(=O)N/N=C/c1ccc(-c2ccccc2)cc1)NO
IC50 (Histone deacetylase 1): 1.4 nM
IC50 (Histone deacetylase 2): 2.1 nM
IC50 (Histone deacetylase 3): 3.4 nM
EC50 [4]: 210 nM
Cmax [5]: 60 nM
IC50 [24]: 0.6 nM
inhibition [25]: inactive

SMILES: O=C(CCCCCC(=O)N/N=C/c1ccc(-c2cncnc2)cc1)NO
IC50 (Histone deacetylase 1): 3.2 nM
IC50 (Histone deacetylase 2): 21 nM
IC50 (Histone deacetylase 3): 2.4 nM

Second part, the compound after the results:

inhibition (Mus musculus [1]): Active
IC50 (Histone deacetylase 1): 0.7 nM
IC50 (Histone deacetylase 2): 1 nM
IC50 (Histone deacetylase 3): 2 nM
inhibition (Mus musculus [2]): Active
SMILES: O=C(CCCCCCC(=O)N/N=C/c1ccc(-c2ccccc2)cc1)NO

IC50 (Histone deacetylase 1): 8 nM
IC50 (Histone deacetylase 2): 18.8 nM
IC50 (Histone deacetylase 3): 5.4 nM
SMILES: Cc1ccccc1-c1ccc(/C=N/NC(=O)CCCCCC(=O)NO)cc1

inhibition (Mus musculus [1]): Active
IC50 (Histone deacetylase 1): 19 nM
IC50 (Histone deacetylase 2): 33 nM
IC50 (Histone deacetylase 3): 61 nM
inhibition (Mus musculus [2]): Active
SMILES: O=C(CCCCC(=O)N/N=C/c1ccc(-c2ccccc2)cc1)NO

IC50 (Histone deacetylase 1): 2.3 nM
IC50 (Histone deacetylase 2): 6.9 nM
IC50 (Histone deacetylase 3): 1.4 nM
SMILES: O=C(CCCCCC(=O)N/N=C/c1ccc(-c2ccccn2)cc1)NO

IC50 (Histone deacetylase 1): 2.1 nM
IC50 (Histone deacetylase 2): 6.3 nM
IC50 (Histone deacetylase 3): 1.6 nM
SMILES: O=C(CCCCCC(=O)N/N=C/c1ccc(-c2cccs2)cc1)NO
